The values below come from publication PMC4040673 (Cell Death & Disease, 2014).

The test system of series [1] is isolated mitochondria from HT-22 cells. Kind of series: CCCP-induced depolarization / MPT pore opening in isolated HT-22 mitochondria. Format: cell-based, mouse. Conditions: 50 μM CCCP. The method in brief:
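Then treated with 50 μM CCCP protonophore. Δψm followed with 20 nM DiOC6(3) on a fluorescence plate reader. Measurements in triplicate, representative of at least three independent experiments.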

For series [2], the system named is HT-22 cells. Kind of series: Intracellular Ca2+. It is filed as cell-based, mouse. Conditions: glutamate 12 h, Fluo-4; n = 8. The method in brief: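 Transfected HT-22 cells seeded in 96-well plates and grown 24 h, then treated with 2 mM glutamate for 12 h. Fluo-4 AM (5 μM) added to the medium for 30 min. After washing, fluorescence read on a plate reader at excitation 485 nm and emission 520 nm.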

In a further series the test system is tAIF. Kind of series: SPR binding of peptides to tAIF. The arrangement: species or system mouse. Conditions: direct binding to immobilized protein, applied concentration range. On the technique in general: In SPR one partner is held on a chip, and binding of the other changes the refractive index at the surface.
The target in series [3] is CypA (Homo sapiens, UniProt P62937). Kind of series: SPR direct binding to immobilized CypA.
Series [4] has as its system HT-22 cells. The series can be described thus: Real-time impedance. Format: cell-based, mouse. Conditions: siRNA transfected; glutamate 2 mM, ~15 h, n=8.
Series [5] has as its system HT-22 cells. The series can be described thus: Cell viability. Format: cell-based, mouse. The conditions noted are these: siRNA transfected (Lipofectamine-2000), glutamate 2 mM, 12 h. An outline of the steps: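 HT-22 cells seeded at 10 000 cells/well in 96-well plates, in DMEM with 10% heat-inactivated calf serum at 37 °C. siRNA transfected with Lipofectamine-2000, then exposed to 2 mM glutamate for 12 h. MTT at 0.5 mg/ml for 1 h; absorbance read at 570 nm with 630 nm reference. Controls set to 100%. At least three repeats, n=8 per condition.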

For series [6], the system named is HT-22 cells. Kind of series: Annexin-V-FITC/PI flow cytometry in glutamate-treated HT-22 cells. It is filed as cell-based, mouse. Conditions: siRNA transfected; glutamate 2 mM. The method in brief: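 HT-22 cells grown at 37 °C, 5% CO2 in DMEM with 10% heat-inactivated calf serum. Transfected with scrambled or mouse CypA siRNA (Lipofectamine-2000), then given 2 mM glutamate. Stained with Annexin-V-FITC/PI by kit and run on a FACScan: FITC excited at 488 nm, emission 530±40 nm; PI excited at 488 nm, emission 680±30 nm. Experiments repeated at least three times.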

For series [7], the system named is HT-22 cells. Kind of series: Cell viability of glutamate-treated HT-22 cells in medium without Ca2+. It is filed as cell-based, mouse. The conditions noted are these: glutamate 2 mM, 12–14 h, n=4.
The next series deals with AIF. It is filed as cell-based, mouse. The conditions noted are these: peptide 50 μM or siRNA transfected; glutamate 2 mM, 12 h. The method in brief: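 HT-22 cells carried siRNA (Lipofectamine-2000) or 50 μM peptide (cationic lipid protein-transfection reagent) and were seeded on chamber slides. Exposed to 2 mM glutamate for 12–14 h. Fixed in 4% paraformaldehyde, permeabilised with 0.04% Triton X, and immunostained for AIF with Alexa 568/488 secondaries and DAPI. Imaged by confocal laser scanning with a 63× 1.4-NA oil objective.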

Series [8] concerns CypA. The series can be described thus: siRNA knockdown of CypA. It is filed as cell-based, mouse. The conditions noted are these: HT-22, RT-PCR and immunoblotting. The method in brief: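 HT-22 cells transfected with scrambled or mouse CypA siRNA (Lipofectamine-2000). One-step RT-PCR on total RNA, GAPDH as reference: cDNA step 60 °C 30 min, 95 °C 2 min, then 30 cycles of 95 °C 30 s, 57 °C 1 min, 70 °C 2 min. Lysates run on SDS-PAGE and blotted to PVDF. Primary antibody overnight at 4 °C, HRP secondary 1:2500, chemiluminescence; tubulin or actin as loading control.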
(In general: In western blotting, separated proteins are transferred to a membrane and probed.)

Sequence of CypA (Homo sapiens, UniProt P62937) (P62937 whole entry): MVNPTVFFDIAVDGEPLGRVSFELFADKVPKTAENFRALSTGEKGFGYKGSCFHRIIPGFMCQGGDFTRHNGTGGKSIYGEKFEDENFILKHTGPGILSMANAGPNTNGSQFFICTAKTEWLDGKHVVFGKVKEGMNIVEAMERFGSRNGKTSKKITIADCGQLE

`N#CC(C#N)=NNc1cccc(Cl)c1` [CCCP, carbonyl cyanide m-chlorophenyl hydrazone]: the “loss of Δψm induced by CCCP” value in [1] is “strong loss of Δψm”.
On to `N[C@@H](CCC(=O)O)C(=O)O` [Glutamate], for which the “intracellular Ca2+ concentration induced by glutamate” value with HT-22 cells [2] is recorded as “dose-dependent increase”.
Consider ILPEYLSNWTMEKVRREG [AIF(343–360)], for which the “affinity to tAIF (in words)” value with tAIF is reported as “No affinity to tAIF was detected”. At CypA [3], the “affinity for CypA (in words)” value is on record as “very weak affinity”. Besides, the “fold lower affinity for CypA compared with AIF(370–394)” value at CypA [3] (ratio of KD values) amounted to 1000 fold.
Take “siCypA: mouse siRNA targeting CypA: siCypAFw 5′-CUGAAUGGCUGGAUGGCAA-3′ and siCypARev 5′-UUGCCAUCCAGCCAUUCAG-3′ (chemistry not given here)”: the “protection against glutamate-induced cell death by siRNA, impedance” value in the series with HT-22 cells [4] is reported as “full protection”. For the same compound, the “protection against glutamate-induced cell death by siRNA, MTT” value in the series on HT-22 cells [5] is listed as “full protection”. The “protection against glutamate-induced cell death by siRNA, Annexin-V/PI” value with HT-22 cells [6] is on record as “full protection”. In addition, the “protective effect combined with depletion of extracellular Ca2+” value in the series on HT-22 cells [7] is “additive protective effects to depletion of extracellular Ca^2+”. In addition, the “glutamate-induced nuclear translocation of AIF” value in the series with AIF was “very weak nuclear AIF staining”. Moreover, the “CypA expression after siRNA” value in the series on CypA [8] is “significantly reduced”.
